From ChEMBL document CHEMBL1123881, “Synthesis and antiarrhythmic activity of new 3-[2-(omega-aminoalkoxy)phenoxy]-4-phenyl-3-buten-2-ones and related compounds” (J Med Chem, 1987)
≈ marks a conversion by molar mass, not a printed value.

Assays:
[1] = organism: Oryctolagus cuniculus; assay: Tested in vitro for antiarrhythmic activity in isolated rabbit atria; assay type: functional; details: Heart
In short: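 Atria from New Zealand rabbits in oxygenated Ringer-Locke at 29 °C, paced with 10-ms, 10-V rectangular pulses at rising frequency to find the maximum driven frequency. This was remeasured before and 10, 15 and 20 min after drug addition. Dose-response curves on the same tissue, repeated 3-5 times. EC values by probit.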

[2] = The compound was tested for acute toxicity when given intravenously in rat; assay type: organism-based; details: in vivo, iv
In short: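 Sprague-Dawley rats of both sexes, 120-140 g, dosed intravenously; survivors observed for 1 week. LD50 derived by probit method, confidence limits at p = 0.05.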

[3] = tested on: Rattus norvegicus; assay: Antiarrhythmic activity ( protection against CaCl2 induced ventricular fibrillation ) in anesthetized rat administered intravenously; assay type: functional; details: Heart, iv
In short: (§1)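 Sprague-Dawley albino rats, 180-200 g, conscious or urethane-anesthetized (2.8 g/kg sc). Compound given via caudal or portal vein 2 min, or orally 60 min, before rapid iv 8% CaCl2 at 1 mL/kg. Lead II ECG monitored for fibrillation within 10 min. Five to ten rats per dose.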

[4] = The compound was tested for acute toxicity when given intraperitoneally in mouse.; assay type: organism-based; details: in vivo, ip
In short: (§2)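 Albino CF1 mice of both sexes, 18-20 g, dosed intraperitoneally; survivors observed for 1 week; ten mice per dose. LD50 derived by probit method, confidence limits at p = 0.05.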

[5] = The compound was tested for acute toxicity when given intraperitoneally in mouse; assay type: organism-based; details: in vivo, ip; in short: as §2
[6] = tested on: Mus musculus; assay: Antiarrhythmic activity ( protection against aconitine induced ventricular tachycardia) in anesthetized mouse administered through iv(ear or caudal vein); assay type: functional; details: Heart
In short: (§3)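 Albino CF1 mice of both sexes, 20-22 g, pentobarbital-anesthetized (60 mg/kg ip), lead II ECG. Dosing iv (caudal vein) 2 min or orally 60 min before aconitine infusion, 8 µg/mL at 0.32 mL/min for 3 min. ECG read every 10 s. Endpoint is time to initial arrhythmia and to ventricular tachycardia. Ten mice per dose; probit analysis.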

[7] = tested on: Mus musculus; assay: Antiarrhythmic activity ( protection against aconitine induced ventricular tachycardia) in anesthetized mouse administered perorally; assay type: functional; details: Heart, po; in short: as §3
[8] = tested on: Rattus norvegicus; assay: The compound was tested for blood electrolyte K+ in rat serum when induced through femoral vein (iv),at 20 mg/kg; assay type: functional
In short: (§4)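 Sprague-Dawley rats of both sexes, 140-150 g. Serum K+ measured by flame photometry 1 h after iv dosing. Five rats per dose.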

[9] = tested on: Canis familiaris; assay: The compound was tested for antiarrhythmic activity in infarcted conscious dog through iv(ear or caudal vein); assay type: functional; details: Canis lupus familiaris, Heart
In short: (§5)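 Beagle dogs of both sexes, 10-14 kg, coronary ligature under pentobarbital (30 mg/kg iv) with artificial ventilation. Next day, dogs without spontaneous arrhythmia get epinephrine 2-10 µg/kg iv (ear vein). Compound then given iv. ECG at 5-180 min, with epinephrine re-challenge at each time. Maximal ectopic beats/min counted before and after each dose, in 2-4 dogs.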

[10] = tested on: Canis familiaris; assay: Antiarrhythmic activity ( protection against epinephrine induced ventricular fibrillation ) in post infarcted conscious dog administered iv(ear or caudal vein); assay type: functional; details: Canis lupus familiaris, Heart
[11] = tested on: Rattus norvegicus; assay: Activity on heart rate in anesthetized rat when induced through femoral vein (iv), at 5 mg/kg; assay type: functional
In short: (§6)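 Heart rate in anesthetized rats, given iv (femoral vein) or into the portal vein. Rate recorded a few seconds before drug administration.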

[12] = tested on: Rattus norvegicus; assay: The compound was tested for activity on heart rate in anesthetized rat when induced through portal vein (ipv),at 14 mg/kg; assay type: functional; in short: as §6
[13] = tested on: Rattus norvegicus; assay: Antiarrhythmic activity ( protection against CaCl2 induced ventricular fibrillation ) in conscious rat administered intravenously; assay type: functional; details: Heart, iv; in short: as §1
[14] = tested on: Mus musculus; assay: Antiarrhythmic activity ( protection against aconitine induced initial arrhythmia ) in anesthetized mouse administered through iv(ear or caudal vein); assay type: functional; details: Heart; in short: as §3
[15] = tested on: Rattus norvegicus; assay: Antiarrhythmic activity (protection against CaCl2 induced ventricular fibrillation) in anesthetized rat administered through portal vein (ipv); assay type: functional; details: Heart; in short: as §1
[16] = tested on: Mus musculus; assay: Antiarrhythmic activity ( protection against aconitine induced initial arrhythmia ) in anesthetized mouse administered perorally; assay type: functional; details: Heart, po; in short: as §3
[17] = tested on: Rattus norvegicus; assay: Antiarrhythmic activity ( protection against CaCl2 induced ventricular fibrillation ) in conscious rat administered orally (po); assay type: functional; details: Heart; in short: as §1
[18] = organism: Mus musculus; assay: The compound was tested for effective concentration (intradermal injection) that caused local anesthesia in 50% of mice by tail-clip method; assay type: functional, organism-based
[19] = tested on: Canis familiaris; assay: Antiarrhythmic activity ( protection against epinephrine induced ventricular fibrillation ) in post infarcted conscious dog administered iv.; assay type: functional; details: Canis lupus familiaris, Heart
[20] = tested on: Rattus norvegicus; assay: The compound was tested for activity on heart rate in anesthetized rat when induced through femoral vein (iv) at a dose of 1 mg/kg; assay type: functional; in short: as §6
[21] = tested on: Rattus norvegicus; assay: The compound was tested for blood electrolyte K+ in rat serum when induced through femoral vein (iv) at a dose of 5 mg/kg; assay type: functional; in short: as §4
[22] = tested on: Canis familiaris; assay: The compound was tested for antiarrhythmic activity in infarcted conscious dog through iv; assay type: functional; details: Canis lupus familiaris, Heart; in short: as §5
[23] = tested on: Mus musculus; assay: Antiarrhythmic activity (protection against aconitine induced ventricular tachycardia) in anesthetized mouse administered through iv.; assay type: functional; details: Heart; in short: as §3
[24] = tested on: Rattus norvegicus; assay: The compound was tested for activity on heart rate in anesthetized rat when induced through portal vein (ipv) at a dose of 2 mg/kg; assay type: functional; in short: as §6
[25] = tested on: Mus musculus; assay: Antiarrhythmic activity (protection against aconitine induced initial arrhythmia) in anesthetized mouse administered through iv.; assay type: functional; details: Heart; in short: as §3

Structure (SMILES)	EC30 [1]	LD50 [2]	ED50 [3]	LD50 [4]	LD50 [5]	also measured
CC(=O)/C(=C\c1ccccc1)Oc1ccccc1OCCCN1CCCCC1	1.6 µg/mL (≈ 4.22 µM)	6.5 mg/kg	0.2 mg/kg	62 mg/kg		
CCN(CC)CCOc1ccccc1OC(Cc1ccccc1)C(C)O (stereo not drawn)	2.5 µg/mL (≈ 6.99 µM)		1 mg/kg		85 mg/kg	
CCN(CC)CCOc1ccccc1OC(Cc1ccccc1)C(C)=O (stereo not drawn)	10 µg/mL (≈ 28.1 µM)	11.7 mg/kg	0.75 mg/kg		92 mg/kg	
CC(=O)/C(=C\c1ccccc1)Oc1ccc(OCC(C)N(C)C)cc1 (stereo not drawn)	3.5 µg/mL (≈ 10.3 µM)		3 mg/kg	100 mg/kg		
CCN(CC)CCOc1ccc(O/C(=C/c2ccccc2)C(C)=O)cc1	3 µg/mL (≈ 8.49 µM)		2 mg/kg	163 mg/kg		
CC(=O)/C(=C\c1ccccc1)Oc1ccccc1OCC(O)CNC(C)(C)C (stereo not drawn)	0.51 µg/mL (≈ 1.33 µM)	17 mg/kg		80 mg/kg		
CC(=O)/C(=C\c1ccccc1)Oc1ccccc1OCCN(C(C)C)C(C)C	1 µg/mL (≈ 2.62 µM)	10.1 mg/kg	0.5 mg/kg		125 mg/kg	
CC(=O)/C(=C\c1ccccc1)Oc1ccccc1OCCN1CCCCC1	3 µg/mL (≈ 8.21 µM)	11.2 mg/kg			63 mg/kg	
CC(=O)/C(=C\c1ccccc1)Oc1cc(Cl)ccc1OCCN(C(C)C)C(C)C	2 µg/mL (≈ 4.81 µM)		0.62 mg/kg	165 mg/kg		
C/C=C(/Oc1ccccc1OCCN(CC)CC)C(C)=O	5 µg/mL (≈ 17.2 µM)		3 mg/kg	80 mg/kg		
CC(=O)/C(=C\c1ccccc1)Oc1ccccc1OCC(O)CN1CCN(C)CC1 (stereo not drawn)	10 µg/mL (≈ 24.4 µM)		7.5 mg/kg	175 mg/kg		
CCN(CC)CCOc1ccc(Cl)cc1O/C(=C/c1ccccc1)C(C)=O	2 µg/mL (≈ 5.16 µM)		0.6 mg/kg	170 mg/kg		
CCN(CC)CCNC(=O)c1ccc(N)cc1 [PROCAINAMIDE]	45.8 µg/mL (≈ 195 µM)	121 mg/kg	48.1 mg/kg		312 mg/kg	
C=C[C@H]1CN2CC[C@H]1C[C@@H]2[C@@H](O)c1ccnc2ccc(OC)cc12 [QUINIDINE]	3.9 µg/mL (≈ 12 µM)					ED50 [6]: 14 mg/kg; ED50 [7]: 158 mg/kg; Activity [8]: 3%; ED50 [9]: 5.5 mg/kg; ED50 [10]: 1 mg/kg; Activity [11]: -30%; Activity [12]: -36%; ED50 [13]: 3.2 mg/kg; ED50 [14]: 15.2 mg/kg; ED50 [15]: 13.5 mg/kg; ED50 [16]: 122 mg/kg; ED50 [17]: 47.7 mg/kg
CCN(CC)CCOc1ccccc1O/C(=C/c1ccccc1)C(C)=O [ZOCAINONE]	0.7 µg/mL (≈ 1.98 µM)	8.9 mg/kg	0.46 mg/kg	72 mg/kg		EC50 [18]: 0.01 µg/mL (≈ 0.0283 µM); ED50 [7]: 149 mg/kg; ED50 [19]: 2 mg/kg; Activity [20]: -15%; Activity [21]: 12%; ED50 [13]: 0.88 mg/kg; ED50 [22]: 2 mg/kg; ED50 [23]: 11 mg/kg; ED50 [15]: 2.3 mg/kg; Activity [24]: -1%; ED50 [25]: 7.5 mg/kg; ED50 [16]: 132 mg/kg; ED50 [17]: 13.6 mg/kg
